Experimental data pooled from the literature.
Protocols differ between the studies behind these lines.
Target: Amine oxidase [flavin-containing] B (MAOB, Homo sapiens, UniProt P27338)
Effect on: enzyme activity
Action: inhibitor
Sequence (P27338 1-520, as in one of the studies): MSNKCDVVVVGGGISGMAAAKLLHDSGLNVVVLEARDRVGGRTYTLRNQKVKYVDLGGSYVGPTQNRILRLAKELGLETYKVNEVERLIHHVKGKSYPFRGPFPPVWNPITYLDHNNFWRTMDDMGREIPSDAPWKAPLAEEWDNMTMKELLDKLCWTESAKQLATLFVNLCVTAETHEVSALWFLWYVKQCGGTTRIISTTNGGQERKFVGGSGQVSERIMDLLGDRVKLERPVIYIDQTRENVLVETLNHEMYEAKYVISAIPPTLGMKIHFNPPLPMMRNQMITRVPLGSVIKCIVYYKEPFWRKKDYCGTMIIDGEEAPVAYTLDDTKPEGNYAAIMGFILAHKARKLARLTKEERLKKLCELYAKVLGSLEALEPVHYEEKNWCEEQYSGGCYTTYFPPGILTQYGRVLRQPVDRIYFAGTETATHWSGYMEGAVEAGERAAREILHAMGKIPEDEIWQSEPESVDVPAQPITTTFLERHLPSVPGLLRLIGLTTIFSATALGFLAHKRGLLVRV

O=C1C[C@@H](c2cc(O)cc(O)c2)Oc2cc(O)ccc21
IC50: 12100 nM

Cn1c(=O)c2ccc(C(=O)Nc3ccccc3F)nc2n(C)c1=O
IC50 (fluorescence): 61 nM

COc1cc(/C=C/C(=O)N2CCC(Cc3ccccc3)CC2)ccc1OC1CCCCC1
IC50 (fluorescence): 560 nM

O=C(O)c1cc(O)c2c(c1)C(=O)c1cc(O)cc(O)c1C2=O
IC50: 31900 nM

O=c1cc(-c2ccc(O)cc2)oc2cc(O)c([C@@H]3O[C@H](CO)[C@@H](O)[C@H](O)[C@H]3O)c(O)c12
IC50: 23200 nM

c1ccc2[nH]c(-c3nc4ccccc4[nH]3)nc2c1
IC50 (fluorescence): > 30000 nM

COC(=O)c1ccc(C(=O)OC)c(NC(=O)c2cc(Cl)ccc2O)c1
IC50: > 1000 nM

O=c1[nH]c(-c2ccccc2)cnc1-c1ccccc1
IC50 (fluorescence): 140 nM

COc1ccc(/C=C/C(=O)N2CCc3ccccc3C2)cc1OC
IC50 (fluorescence): 730 nM

COc1cccc(CNc2nc3ccc(C)cc3n3cnnc23)c1
IC50 (fluorescence): 180 nM

O=C1C[C@@H](c2ccc(O)cc2)Oc2cc(O)cc(O)c21
IC50: 270 nM

CCn1c(-c2nc3cc(C(=O)N4CCC[C@@H](N)C4)cc(OC)c3n2C)cc2cccnc21
IC50: 25100 nM

O=C(Nc1ccc(OC(F)(F)F)cc1)c1cc(Cl)ccc1O
IC50: 128 nM

O=C(c1ccc(O)cc1O)[C@H](O)[C@@H](O)c1ccc(O)cc1
IC50: 29900 nM

Cn1c(=O)[nH]c(=O)n2c(CC(=O)Nc3cccc4ccccc34)cnc12
IC50 (fluorescence): 8700 nM

C#CCOc1ccc(/C=C/C(=O)N2CCc3ccccc3C2)cc1OC
IC50 (fluorescence): 540 nM
